FAS-TE inh: inhibitors of human fatty acid synthase thioesterase domain; P49327; recombinant FAS-TE, OMFH fluorogenic substrate, fluorescence endpoint; inhibition, % at 15 µM; 0.67% of 360,000 active; AID 602261;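 active = compounds whose normalised, plate-corrected inhibition of enzyme fluorescence in the single-dose primary screen is 50% or more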;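 also: 0% = DMSO with enzyme and 100% = substrate without enzyme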
hiPSC survival: hiPSC single-cell survival enhancement. ATPlite luminescence; 100% = ROCK inhibitor wells, 0% = DMSO. survival enhancement, % at 20 µM. 0.044% of 360,000 active. AID 602274; in the data active = survival enhancement above about 18%;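 also: cells exposed to compounds for 16 hours before the ATP read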
SENP1 FRET inh: SENP1 (human) catalytic domain inhibition; Q9P0U3; recombinant SENP1 catalytic domain, CyPet-SUMO1-YPet FRET cleavage; inhibition, % at 10 µM; 0.21% of 360,000 active; AID 624204;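 active = inhibition at least 30% at 10 µM, raw YFP signal under a set limit, fluorescence ratio 0.5 to 1.5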;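 also: 0% = enzyme with DMSO and 100% = no enzyme wells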
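Assay system – human recombinant His6-tagged SENP1 catalytic domain enzyme · Input – SENP1 enzyme, 20 pM final · Buffer or medium – Tris pH 8 buffer plus EDTA, NaCl, BME, BSA, NP40, catalase · Schedule – 50 min reaction at room temperature · Technique – FRET read of cyan and yellow fluorescence · Control set – no-enzyme wells low, DMSO-plus-enzyme wells high control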
ABCB6 inh MLPCN: inhibitors of human ABC transporter ABCB6. K562-ABCB6 porphyrin accumulation, flow cytometry, 1 h; hits give low values. Q9NP58. 0.19% of 360,000 active. fluorescence ratio to DMSO, % at 10 µM;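 active = fluorescence ratio to DMSO below 75%, the collection mean minus 3 SD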;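 also: signal is porphyrin accumulated inside mitochondria; 100% equals median channel fluorescence of DMSO control wells; lower ratio means ABCB6 inhibition with less porphyrin fluorescence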
Target sequence (Q9NP58 whole entry, looked up): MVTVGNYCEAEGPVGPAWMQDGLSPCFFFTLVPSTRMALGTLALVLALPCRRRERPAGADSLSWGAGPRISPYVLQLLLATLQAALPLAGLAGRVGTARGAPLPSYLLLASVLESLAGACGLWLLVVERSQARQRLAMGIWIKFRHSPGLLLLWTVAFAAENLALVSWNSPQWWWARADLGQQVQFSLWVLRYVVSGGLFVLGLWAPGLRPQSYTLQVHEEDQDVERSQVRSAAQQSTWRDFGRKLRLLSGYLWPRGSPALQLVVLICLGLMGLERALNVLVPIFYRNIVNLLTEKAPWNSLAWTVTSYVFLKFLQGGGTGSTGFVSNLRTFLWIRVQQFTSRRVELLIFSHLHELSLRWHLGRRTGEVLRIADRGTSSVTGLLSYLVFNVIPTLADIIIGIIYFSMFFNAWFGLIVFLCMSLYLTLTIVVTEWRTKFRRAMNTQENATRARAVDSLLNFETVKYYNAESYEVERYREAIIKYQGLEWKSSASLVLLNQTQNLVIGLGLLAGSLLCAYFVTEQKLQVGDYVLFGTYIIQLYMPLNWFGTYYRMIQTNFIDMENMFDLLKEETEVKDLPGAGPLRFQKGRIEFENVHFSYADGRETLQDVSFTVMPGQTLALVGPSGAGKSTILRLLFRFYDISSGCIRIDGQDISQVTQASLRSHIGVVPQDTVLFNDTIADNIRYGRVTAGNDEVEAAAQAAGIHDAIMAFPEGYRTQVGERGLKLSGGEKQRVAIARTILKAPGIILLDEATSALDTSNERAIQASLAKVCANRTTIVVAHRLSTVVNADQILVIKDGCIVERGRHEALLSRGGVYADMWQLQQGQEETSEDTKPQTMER
ABCB6 inh CP1: blocks the human ABCB6 transporter; 700 tested, under 10 active; ratio response (% of DMSO), % at 10 µM; shares compounds with ABCB6 inh MLPCN; AID 602430; K562-ABCB6 porphyrin accumulation, flow cytometry, 1 h; hits give low values;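 active = repeat-averaged ratio response below 75% of DMSO, the collection mean minus 3 SD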;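 also: median porphyrin fluorescence at 575 nm with 488 nm excitation from mitochondria; lower ratio means less porphyrin signal so ABCB6 inhibition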
Numbers without * were called inactive; x = no result shown. This is a sample that favours compounds with a hit; in the whole collection about 1.1% have one here.

SMILES | FAS-TE inh | hiPSC survival | SENP1 FRET inh | ABCB6 inh MLPCN | ABCB6 inh CP1
CCCCCN(C(=O)CCC(=O)OCc1cc(C)ccc1C)c1c(N)n(CCCC)c(=O)[nH]c1=O | 5.6 | 0.3 | -1.4 | 99.0 | 100.0
CCCCNC(=O)C1(C)CCCCN1Cc1ccc(OCc2ccccc2)cc1 (stereo not drawn) | 24.9 | -1.8 | 1.5 | 105.0 | x
CC1CC(C)CN(C(=O)CCc2nnc3ccc(N4CCCCC4)nn23)C1 (stereo not drawn) | -3.0 | -0.5 | -0.1 | 97.0 | 98.0
COc1cccc(NC(=O)CN2C(=O)NC(C)(c3ccc(C)cc3)C2=O)c1 (stereo not drawn) | -2.5 | 0.0 | 0.8 | 96.0 | x
CCOc1cc(C(=O)NCc2ccc(-c3nc4ccccc4o3)cc2)cc(OCC)c1OCC | -9.8 | 4.7 | -0.5 | 70.0* | 98.0
CCOc1ccccc1Nc1nnc(SCC(=O)NC(=O)c2cccn2C)s1 | 3.1 | 0.0 | -0.4 | 96.0 | x
CCOC(=O)C1CCN(S(=O)(=O)c2cc(Cl)c(C)cc2OC)CC1 | 12.4 | -2.0 | 2.9 | 92.0 | 98.0
OC(c1ccc(Cl)c(Cl)c1)c1ncc(-c2ccccc2C(F)(F)F)[nH]1 (stereo not drawn) | 28.9 | -1.0 | -1.9 | 97.0 | x
CCOc1ccc(S(=O)(=O)N2CCN(C(=O)Cc3ccc(S(=O)(=O)N4CCOCC4)s3)CC2)cc1 | 23.3 | -0.2 | -0.1 | 95.0 | x
COc1ccc2c(c1OC)C(=O)N(c1ccc(C)c(C)c1)C2=O | 1.4 | -2.2 | -1.3 | 99.0 | x
COc1cc(NC(=O)COC(=O)CCCC2=NS(=O)(=O)c3ccccc3N2)cc(OC)c1 | -3.5 | -0.5 | 2.1 | 97.0 | 100.0
Cc1cccc(-n2ncc3c2CCCC3NC(=O)c2ccncc2)c1C (stereo not drawn) | -4.5 | 2.5 | 2.1 | 95.0 | x
CCSc1nc(C)c(C)c(=O)[nH]1 | -6.3 | 0.6 | 3.7 | 72.0* | 98.0
CCOC(=O)C1CCN(S(=O)(=O)c2ccc(NC(=O)OC)cc2)CC1 | 0.1 | 1.5 | 2.5 | 109.0 | 98.0
O=C1N(CCCN2C(=O)C3(OCCO3)c3ccccc32)c2ccccc2C12OCCO2 | 1.7 | -0.8 | 1.5 | 68.0* | 103.0
CCn1nc(C(=O)O)c(=O)c2cc3c(cc21)OCO3 | -6.8 | -1.1 | 1.1 | 71.0* | 99.0
CC(C)(C)S(=O)(=O)c1cnc2c(-c3ccc(Cl)cc3)cnn2c1N | 9.0 | -0.4 | 1.0 | 102.0 | x
CCOc1ccc(C(C(=O)NCC2CCCO2)N(Cc2cccnc2)C(=O)c2snc(C(N)=O)c2N)cc1 (stereo not drawn) | -5.2 | -0.5 | -7.8 | 74.0* | 102.0
O=C(COC(=O)CCCC1=NS(=O)(=O)c2ccccc2N1)Nc1ccccc1 | -2.8 | -0.4 | 1.0 | 98.0 | 99.0
CCCNC(=O)COC(=O)c1ccccc1C(=O)c1ccc(Cl)c([N+](=O)[O-])c1 | 5.8 | 19.8* | -0.2 | 57.0* | 93.0
CC(C)c1ccc(/C=C2\SC(=O)N(CC(=O)NCCCn3ccnc3)C2=O)cc1 | -18.0 | -0.9 | 1.9 | 99.0 | x
COCCCNC(=S)N1CCC(C(=O)c2ccc(Cl)cc2)CC1 | -3.1 | -0.6 | 2.9 | 94.0 | x
CCOc1ccc(N2C(=O)Cc3ccccc3C2=O)cc1 | 1.6 | -0.4 | -2.3 | 73.0* | 102.0
COc1cccc(N2CCN(C(=O)CC(C)(C)CC3=NS(=O)(=O)c4ccccc4N3)CC2)c1 | 8.4 | -0.3 | 0.3 | 14.0* | 100.0
Cc1cc(O)c(C(C)C)cc1NC(=O)Cn1nc(C)c2ccccc2c1=O | -7.0 | 0.7 | 0.6 | 74.0* | 101.0
SMILES | FAS-TE inh | hiPSC survival | SENP1 FRET inh | ABCB6 inh MLPCN | ABCB6 inh CP1
Nc1nc(NCc2ccccc2)nc(Nc2cccc(F)c2)c1[N+](=O)[O-] | -1.4 | 11.6 | -1.4 | 41.0* | 101.0
OC(c1cc(F)cc(Cl)c1)c1ncc(-c2cccc(C(F)(F)F)c2)[nH]1 (stereo not drawn) | 21.0 | -1.3 | 0.3 | 894.0 | x
CC(C)C[C@H](NC(=O)Nc1ccccc1F)C(=O)O | -3.3 | -1.0 | -2.0 | 45.0* | 98.0
CCCCNc1oc(-c2ccc(OC)cc2)nc1S(=O)(=O)c1ccccc1 | 7.2 | -1.7 | 1.3 | 69.0* | 99.0
CCCCCN(C(=O)CCC(=O)OCC(=O)Nc1cccc(CC)c1)c1c(N)n(CCCC)c(=O)[nH]c1=O | -3.2 | 0.3 | 0.0 | 74.0* | 101.0
CC1CCN(C(=O)CCc2nnc3ccc(N4CCC5(CC4)OCCO5)nn23)CC1 | -0.9 | -0.5 | 1.2 | 100.0 | 99.0
CC(NCC(=O)Nc1cc(S(=O)(=O)N2CCOCC2)ccc1N1CCOCC1)c1ccco1 (stereo not drawn) | -3.2 | -0.1 | 0.0 | 100.0 | x
CC(=O)NC(Cc1c[nH]c2ccccc12)C(=O)N1CCc2ccccc2C1 (stereo not drawn) | -8.2 | -1.0 | 0.1 | 69.0* | 98.0
COc1ccc(NC(=O)CCc2nnc3ccc(N4CCC(C)CC4)nn23)cc1OC | -4.8 | 1.7 | 0.8 | 106.0 | x
COc1ccc(Cl)cc1NC(=O)CCCC(=O)c1ccccc1 | 20.8 | 1.2 | -0.3 | 61.0* | 99.0
CC(C)(C)c1ccc(Cn2nnc3c(=O)[nH]c(C4CCN(C(=O)c5ccco5)CC4)nc32)cc1 | -70.1 | 0.7 | 2.1 | 94.0 | 100.0
COc1cccc(S(=O)(=O)N(C)C[C@H]2OCc3cnnn3CCCC(=O)N([C@@H](C)CO)C[C@@H]2C)c1 | -7.5 | 0.7 | 0.3 | 101.0 | x
O=C(CSc1nnc2ccccn12)NNC(=O)c1ccccc1F | -7.7 | -2.2 | 1.7 | 90.0 | x
O=c1c2c3c(sc2n2cnnc2n1CCc1ccccc1)CCCC3 | 29.5 | 4.1 | -0.7 | 66.0* | 101.0
CCN1CCN(C(=O)CCc2nnc3ccc(N4CCC5(CC4)OCCO5)nn23)CC1 | -5.0 | -0.3 | -0.8 | 95.0 | 102.0
CC(C)CN(C(=O)CN1CCN(c2ccc([N+](=O)[O-])cc2)CC1)c1c(N)n(CC(C)C)c(=O)[nH]c1=O | 1.6 | 0.4 | -2.4 | 96.0 | x
CCN(CC)S(=O)(=O)c1cccc(-n2c(O)c(C=Nc3ccccc3C(=O)O)c3ccccc3c2=O)c1 | -3.1 | -0.3 | -66.3 | 74.0* | 83.0
COC1=CC(=O)C(O)=C(CCCCCCC/C=C/CCCCCCCC2=C(O)C(=O)C=C(OC)C2=O)C1=O | 41.5 | -3.2 | 9.5 | 100.0 | x
O=C(Nc1ccncc1)c1cc(S(=O)(=O)N2CCCCC2)ccc1Cl | -2.3 | 5.9 | 0.4 | 100.0 | x
CCOC(=O)C1CCN(S(=O)(=O)c2ccc(C(=O)OC)cc2)CC1 | -9.4 | 5.1 | -0.3 | 98.0 | 97.0
CC(NC(=O)COc1ccc(/C=N/NS(=O)(=O)c2ccccc2)cc1)c1ccccc1 (stereo not drawn) | -0.8 | 0.1 | 2.6 | 69.0* | 99.0
COC(=O)c1cccc(NC(=S)NCc2ccc(Cl)cc2)c1 | 17.9 | -1.3 | 1.8 | 91.0 | x
CC(C)c1ccc(NC(=O)COc2ccccc2)cc1 | 9.8 | -0.4 | -0.1 | 100.0 | x
CCCCCCCCN1C(=O)[C@H](CC(=O)NCc2ccc(OC)c(OC)c2)C[C@@]2(C(=O)OCC)CCCC=C12 | 14.0 | 0.0 | 0.6 | 98.0 | x
COc1ccc(N=C2S/C(=C\c3ccc(OCC(=O)O)cc3)C(=O)N2CCc2c[nH]c3ccccc23)cc1 | 7.9 | -0.6 | 0.8 | 92.0 | x
